The results in this text go back to PMC10204345 (European Journal of Medicinal Chemistry, 2023).

Read-outs that look alike come from different tables or passages of the source.

Data set [1] deals with SARS-CoV-2 3CL^pro (Severe acute respiratory syndrome coronavirus 2, UniProt P0DTD1). In kind it is biochemical.
Data set [2] can be described thus: Microsomal stability assay, mouse. In kind it is in vitro ADME. Conditions: microsomes, pH 7.41. The procedure, abridged: (§1)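 Liver microsomes in 100 mM potassium buffer with 5 mM MgCl₂, pH 7.41; test compound at 1 μM. Compound-microsome spiking mix (1.5 μM compound, 0.75 mg/mL microsomes) pre-incubated at 37 °C for 5 min, then started with NADPH (6 mM stock). Sampled at 0, 5, 15, 30 and 45 min, quenched with acetonitrile containing internal standard, centrifuged; supernatant diluted in water for LC/MS.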

Data set [3] is described as follows: Microsomal stability assay, human. In kind it is in vitro ADME. Conditions: microsomes, pH 7.41. The procedure, abridged: as §1
A short description of data set [4]: Single-dose pharmacokinetics in ICR mice. In kind it is in vivo. Conditions: single-dose oral administration 20 mg/kg. The procedure, abridged:
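Mice randomly split into IV and PO groups, three per group; single dose 10 mg/kg IV or 20 mg/kg oral. After oral dosing, blood taken at 0.25, 0.5, 1, 2, 4, 6, 8 and 24 h. Plasma (20 μL) protein-precipitated with methanol containing 100 ng/mL internal standard, vortexed, centrifuged at 18000g for 10 min, analysed by LC-MS/MS. AUC(0-t) derived by pharmacokinetic modelling.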

As to `CC(C)(C)OC(=O)N[C@H](C(=O)N1[C@@H]2CC[C@@H](C2)[C@H]1C(=O)N[C@@H](C[C@@H]1CCNC1=O)C(=O)c1nc2ccccc2s1)C(C)(C)C` [11a, tert-butyl ((S)-1-((1R,3S,4S)-3-(((S)-1-(benzo[d]thiazol-2-yl)-1-oxo-3-((S)-2-oxopyrrolidin-3-yl)propan-2-yl)carbamoyl)-2-azabicyclo[2.2.1]heptan-2-yl)-3,3-dimethyl-1-oxobutan-2-yl)carbamate], the “decrease of 3CL^pro inhibitory activity compared to 11b” value in data set [1] is on record as 45 folds.

Turning to `CC(C)(C)[C@H](NC(=O)C(F)(F)F)C(=O)N1[C@@H]2CC[C@@H](C2)[C@H]1C(=O)N[C@@H](C[C@@H]1CCNC1=O)C(=O)c1nc2ccccc2s1` [11b, (1R,3S,4S)-N-((S)-1-(benzo[d]thiazol-2-yl)-1-oxo-3-((S)-2-oxopyrrolidin-3-yl)propan-2-yl)-2-((S)-3,3-dimethyl-2-(2,2,2-trifluoroacetamido)butanoyl)-2-azabicyclo[2.2.1]heptane-3-carboxamide], the half-life at 0.75 h, 1 µM in data set [2] worked out at 7.74 min; in data set [3], 11.6 min.

With `CC(C)(F)C(=O)N[C@H](C(=O)N1[C@@H]2CC[C@@H](C2)[C@H]1C(=O)N[C@@H](C[C@@H]1CCNC1=O)C(=O)c1nc2ccccc2s1)C(C)(C)C` [11c, (1R,3S,4S)-N-((S)-1-(benzo[d]thiazol-2-yl)-1-oxo-3-((S)-2-oxopyrrolidin-3-yl)propan-2-yl)-2-((S)-2-(2-fluoro-2-methylpropanamido)-3,3-dimethylbutanoyl)-2-azabicyclo[2.2.1]heptane-3-carboxamide], the half-life at 0.75 h, 1 µM in data set [2] came out at 4.82 min; in data set [3], 18 min. The “decrease of 3CL^pro inhibitory activity compared to 11b” value in data set [1] (ratio of IC50 to that of 11b) came to 11 folds.

As for `[2H]C([2H])([2H])C(=O)N[C@H](C(=O)N1[C@@H]2CC[C@@H](C2)[C@H]1C(=O)N[C@@H](C[C@@H]1CCNC1=O)C(=O)c1nc2ccccc2s1)C(C)(C)C` [11d, (1R, 3S, 4S)-2-((S)-2-(acetamido-2,2,2-d3)-3,3-dimethylbutanoyl) -N-((S)-1-(benzo[d]thiazol-2-yl)-1-oxo-3-((S)-2-oxopyrrolidin-3-yl)propan-2-yl)-2-azabicyclo [2.2.1] heptane-3-carboxamide], the half-life at 0.75 h, 1 µM in data set [2] was 33.8 min; in data set [3] it was 42.2 min. The “decrease of 3CL^pro inhibitory activity compared to 11b” value in data set [1] was determined as 5 folds.

The compound `CC(C)(C)[C@H](NS(=O)(=O)C(F)(F)F)C(=O)N1[C@@H]2CC[C@@H](C2)[C@H]1C(=O)N[C@@H](C[C@@H]1CCNC1=O)C(=O)c1nc2ccccc2s1` [11e, (1R, 3S, 4S)-N-((S)-1-(benzo[d]thiazol-2-yl)-1-oxo-3-((S)-2-oxopyrrolidin-3-yl)propan-2-yl)-2-((S)-3,3-dimethyl-2-((trifluoromethyl)sulfonamido)butanoyl)-2-azabicyclo [2.2.1] heptane-3-carboxamide] came in with a half-life at 1 μM in data set [2] of more than 120 min. In addition, the “decrease of 3CL^pro inhibitory activity compared to 11b” value in data set [1] amounted to 8 folds. Also, in data set [4], the “AUC(0-t) higher than that of 11b” value was 2.4 times and the “AUC(0-t) higher than that of nirmatrelvir” value turned out to be 5 times. Moreover, the half-life at 1 μM in data set [3] is more than 120 min.

As to `CN(C)S(=O)(=O)N[C@H](C(=O)N1[C@@H]2CC[C@@H](C2)[C@H]1C(=O)N[C@@H](C[C@@H]1CCNC1=O)C(=O)c1nc2ccccc2s1)C(C)(C)C` [11f, (1R, 3S, 4S)-N-((S)-1-(benzo[d]thiazol-2-yl)-1-oxo-3-((S)-2-oxopyrrolidin-3-yl)propan-2-yl)-2-((S)-2-((N,N-dimethylsulfamoyl)amino)-3,3-dimethylbutanoyl)-2-azabicyclo [2.2.1] heptane-3-carboxamide], the figures for the half-life at 0.75 h, 1 µM in data set [2] and in data set [3] were 0.85 min and 3.25 min, respectively.

As to `CC(C)(C)OC[C@H](NS(=O)(=O)C(F)(F)F)C(=O)N1[C@@H]2CC[C@@H](C2)[C@H]1C(=O)N[C@@H](C[C@@H]1CCNC1=O)C(=O)c1nc2ccccc2s1` [11g, (1R, 3S, 4S)-N-((S)-1-(benzo[d]thiazol-2-yl)-1-oxo-3-((S)-2-oxopyrrolidin-3-yl)propan-2-yl)-2-(O-(tert-butyl)-N-((trifluoromethyl)sulfonyl)-L-seryl)-2-azabicyclo [2.2.1] heptane-3-carboxamide], the “decrease of enzyme activity compared to 11e” value in data set [1] is 3 times.

In the case of `COc1ccc(C[C@H](NS(=O)(=O)C(F)(F)F)C(=O)N2[C@@H]3CC[C@@H](C3)[C@H]2C(=O)N[C@@H](C[C@@H]2CCNC2=O)C(=O)c2nc3ccccc3s2)cc1` [11h, (1R, 3S, 4S)-N-((S)-1-(benzo[d]thiazol-2-yl)-1-oxo-3-((S)-2-oxopyrrolidin-3-yl)propan-2-yl)-2-((S)-3-(4-methoxyphenyl)-2-((trifluoromethyl)sulfonamido)propanoyl)-2-azabicyclo [2.2.1] heptane-3-carboxamide], the “decrease of enzyme activity compared to 11e” value in data set [1] is given as 6 times.

As for `CC(C)(C)[C@H](NC(=O)C(F)(F)F)C(=O)N1C[C@H]2[C@@H]([C@H]1C(=O)N[C@H](C#N)C[C@@H]1CCNC1=O)C2(C)C` [nirmatrelvir, reference compound], the values for the half-life at 0.75 h, 1 µM in data set [2] and in data set [3] were 17.7 min and 35.5 min, respectively.

A word on the half-life: it is the time needed for the level to fall by half in the phase considered.
